AHR activator = human AHR activation | AHR-responsive luciferase reporter cells, luminescence | activation, % at 5 µM | hit rate 2.5% among 320,000 | AID 2796; in the data active = activation above about 47%;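 note: 0% = vehicle wells and 100% = reference agonist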
APP 5'UTR act = APP 5'UTR luciferase reporter activation; activation, % at 2 µM; hit rate 1% among 190,000; SH-SY5Y APP 5'UTR luciferase reporter, luminescence; zero percent = DMSO vehicle wells;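 active = activation above a set limit, based on mean plus 3 SD of controls, cut at about 140% in these data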
MDM2 E3 inh = blocks human Mdm2 ubiquitin ligase activity; signal enhancement, % at 5 µM; cell-based MDM2 ubiquitination luciferase reporter, 2 h; 0 = plate control, 100 = twice control, blank-subtracted; hit rate 0.11% among 210,000;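 active = signal enhancement of 30% or more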;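 note: luminescence tracks abundance of the self-degrading MDM2-luciferase fusion protein; higher signal means inhibition of MDM2 E3 ligase activity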
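Timing – 2 h compound exposure at 37 °C · Assay system – mammalian cells stably expressing self-ubiquitinating, self-degrading MDM2 E3–luciferase fusion · Amount – 2000 cells seeded into each well · Measure – % luminescence enhancement versus blank-corrected plate control mean · Measured by – SteadyLite luminescence, 15 min reagent step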
NF-kB neuron act = raises NF-kB expression in human neuronal cells; NF-kB reporter expression; hits give high values; fold change at 12.5 µM; hit rate 1.6% among 190,000; AID 1239; in the data active = fold change above about 3.3
STAT1 act = STAT1 signaling activation. NIH 3T3 STAT1-luciferase reporter, IFN-gamma, luminescence; 100% = IFN-gamma alone, no compound. activation (% of control), % at 5.5 µM. hit rate 2.6% among 200,000. AID 932;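 active = activation above the screen-wide mean activation plus 3 SD, cut at about 130% in these data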;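 note: raw ratio to IFN-gamma control signal so 100% means no change and 0% no light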
PERK inh = blocks human PERK kinase. CHO PERK-DD fusion, SEAP luminescence translation reporter. inhibition, % at 5.6 µM. hit rate 0.17% among 220,000;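 active = inhibition above the mean inhibition of all tested compounds plus 3 SD, set separately per screening campaign, cut at about 2.9% in these data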;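 note: PERK kinase domain activated by AP20187 dimerizer at 100 nM; 0% = DMSO with dimerizer and 100% = rapamycin at 8.4 µM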
The depositor's hits bear a star; nt = no result given. A selection: hits, their analogues and other compounds. The true share with any hit is near 4.5%.

SMILES	AHR activator	APP 5'UTR act	MDM2 E3 inh	NF-kB neuron act	STAT1 act	PERK inh
Cc1ccnc(Nc2nc(-c3ccc(O)c(O)c3)cs2)c1	55.3*	nt	nt	nt	nt	nt
Oc1ccc(/C=N/Nc2ccc(C(F)(F)F)cn2)c(O)c1	11.1	nt	nt	nt	nt	nt
Clc1ncnc2c1oc1ccccc12	16.0	86.2	-33.7	3.12	142.0*	0.3
CCCC1=C(C(=O)OCC)C(c2ccc(OC)c(C)c2OC)C(C#N)=C(N)O1 (stereo not drawn)	-1.0	8.9	-13.1	1.26	108.9	-1.0
Cc1cc(NC(=O)c2cccs2)n(-c2ccccc2)n1	-0.4	-2.0	-12.8	1.08	103.7	0.7
Nc1nc(-c2ccc(Cl)cc2Cl)cn1N	64.5*	11.5	-8.1	1.17	100.8	3.1*
CCN(CC)S(=O)(=O)c1cccc(-c2nc3n(n2)Cc2ccccc2-3)c1	18.6	-10.3	-5.3	1.4	127.0	-0.7
Cc1ccc(Nc2nc(N)c3ccccc3n2)cc1Cl	16.6	nt	nt	nt	nt	nt
CN(C)/C=N/c1c(C#N)cnn1-c1ccccc1	11.4	-1.1	-14.3	0.96	94.5	0.6
CCN(CC)CCNC(=O)c1ccc(NC(=O)Nc2cccc3ccccc23)cc1	5.3	nt	nt	nt	nt	nt
CC(C)Oc1ccc(S(=O)(=O)N2CCOCC2)cc1NC(=O)C(C)Oc1ccc(F)cc1 (stereo not drawn)	2.6	nt	nt	nt	nt	nt
NNc1ccc(Cl)nn1	68.7*	nt	-20.8	nt	nt	0.9
CCOC(=O)N1CCN(C(=O)CSCc2ccccc2)CC1	21.4	54.8	-1.7	1.64	129.8*	0.7
O=C(NNc1c2ccccc2nc2ccccc12)c1ccc(O)cc1	20.2	-6.2	-4.6	0.46	99.4	0.3
CCOC(=O)c1cnc(SC)nc1N	-6.2	-0.4	-21.5	1.33	102.2	0.3
Cc1cc(CNC(=O)C2(C(F)(F)F)C/C(=C\Cc3ccccc3)CCCO2)nn1C (stereo not drawn)	-0.8	nt	nt	nt	nt	nt
CCOc1ccc2nc3sc(C(=O)N4CCOCC4)c(N)c3cc2c1	12.8	219.7*	-61.9	2.96	84.6	0.2
O=C(CN1C(=O)COc2ccc(S(=O)(=O)N3CCOCC3)cc21)NCc1ccccn1	-3.5	nt	-20.7	nt	nt	3.5*
O=C(CCSCCc1ccccn1)Nc1ccc(Br)cc1F	1.6	-12.8	-5.2	1.07	90.6	1.1
COc1ccc(CCNC(=O)C/C(C)=N/NC(=O)c2ccc([N+](=O)[O-])cc2Cl)cc1OC	1.8	nt	nt	nt	nt	nt
Cc1c(NC(=O)c2ccc(NS(=O)(=O)c3ccc(F)c(F)c3)cc2)c(=O)n(-c2ccccc2)n1C	-0.6	nt	nt	nt	nt	nt
CN1N=C2c3ccccc3CCC2C1c1ccc(F)cc1 (stereo not drawn)	76.0*	nt	-0.6	nt	nt	-0.5
Cc1cc(C)c(NC(=O)COC(=O)c2ccncc2)c(C)c1	0.5	nt	nt	nt	nt	nt
Cc1cc(C)c2nc3sc(C(=O)N4CCOCC4)c(N)c3cc2c1	72.2*	nt	nt	nt	nt	0.1
c1ccc(-c2csc(-c3cccnc3)n2)cc1	21.7	13.0	-3.1	2.05	131.8*	-0.1
SMILES	AHR activator	APP 5'UTR act	MDM2 E3 inh	NF-kB neuron act	STAT1 act	PERK inh
COc1ccc2c(c1)c1nnc(SCC(=O)N3C(C)CCCC3C)nc1n2C (stereo not drawn)	50.4*	6.6	-19.2	0.43	105.0	-0.8
CCCCN(C(=O)C1CC(=O)N(Cc2ccc(C)cc2)C1)c1c(N)n(CC(C)C)c(=O)[nH]c1=O (stereo not drawn)	-0.1	nt	nt	nt	nt	nt
COc1ccc(NC(=O)c2cc(-c3ccco3)on2)cc1	-0.5	-4.9	-27.7	1.27	149.3*	1.8
CCNC(=S)NNC(=O)C1CCCCC1	1.8	nt	4.2	1.28	100.4	2.9*
CSc1ccc(/C=C/C(=O)c2ccc(O)cc2)cc1	0.0	73.2	-15.1	3.35*	108.5	0.0
Cc1ccc2[nH]c(O)c(N=NC(N)=S)c2c1	-3.1	nt	-13.9	nt	nt	1.9
OCC[C@@H]1C[C@H](O)[C@@H](O)[C@]2(CCCc3ccccc3O2)O1	-1.5	nt	nt	nt	nt	nt
COc1ccc(C(=O)Nc2scc(-c3ccc(Cl)cc3Cl)c2C(N)=O)cc1	-0.4	80.2	-36.8	1.09	148.5*	-0.3
CCN1C(=O)/C(=C\C=C2/C=CC=CN2CC)SC1=S	15.7	47.6	-22.1	2.22	133.6*	1.1
O=C(CC1Sc2ncnn2C1=O)Nc1ccccc1 (stereo not drawn)	-1.5	-10.0	-68.8	0.99	92.7	1.2

High-throughput results deposited in PubChem BioAssay by several laboratories.
